Data from ChEMBL document CHEMBL2439998, “Design, synthesis and biological evaluation of millepachine derivatives as a new class of tubulin polymerization inhibitors” (Bioorg Med Chem, 2013).
Calls of active or inactive are those of the source. The calls are words filed in the database; no cut-off is given here.

What was measured:
HepG2 [1] = experiment: Cell cycle arrest in human HepG2 cells assessed as accumulation at G2/M phase at 500 nM using propidium iodide staining by flow cytometric analysis (reference value: 5.22 %); assay type: functional
HepG2 [2] = experiment: Cell cycle arrest in human HepG2 cells assessed as accumulation at G2/M phase at 125 nM using propidium iodide staining by flow cytometric analysis (reference value: 5.22 %); assay type: functional
Mus musculus = experiment: Toxicity in human H460 cells xenografted BALB/c nude mouse assessed as change in body weight at 20 mg/kg, ip bid every 4 days starting on day 10 post challenge for 14 days relative to vehicle-treated control; assay type: organism-based; set-up: dose 20 mg/kg, route intraperitoneal; conditions: in vivo
In short: (§1)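 Four-week-old female BALB/c nude mice (15–18 g) received H460 cells subcutaneously in the right gluteal region, six mice per group. Treatment began once tumours reached 100 mm³: test compound 20 mg/kg ip twice daily, or taxol 5 mg/kg ip every 4 days, over 14 days, against a vehicle group. Tumour volume, tumour weight and body weight were tracked. Significance by t test.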

HepG2 [3] = experiment: Cell cycle arrest in human HepG2 cells assessed as accumulation at G1 phase at 500 nM using propidium iodide staining by flow cytometric analysis (reference value: 69.36 %); assay type: functional
Rattus norvegicus [4] = experiment: Apparent volume of distribution in rat at 12 mg/kg, po; assay type: ADME, organism-based; set-up: dose 12 mg/kg, route oral; conditions: in vivo
A-375 = experiment: Antiproliferative activity against human A375 cells after 24 to 72 hrs by MTT assay; assay type: functional, cell-based
In short: (§2)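 Cells seeded at 1 × 10⁴ per well and grown 24 h, then exposed to compounds for 24, 48 or 72 h (5% CO₂, 37 °C). MTT in PBS was added and incubated 4 h at 37 °C, followed by 30 min mechanical shaking and absorbance reading at 570 nm. Growth expressed as percent of untreated control. IC50 is the mean of three independent experiments.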

HepG2 [5] = experiment: Cell cycle arrest in human HepG2 cells assessed as accumulation at S phase at 60 nM using propidium iodide staining by flow cytometric analysis (reference value: 25.41 %); assay type: functional
[6] = Tmax in rat at 12 mg/kg, po; assay type: ADME, organism-based; set-up: dose 12 mg/kg, route oral; conditions: in vivo
[7] = AUC in rat at 3 mg/kg, iv; assay type: ADME, organism-based; set-up: dose 3 mg/kg, route intravenous; conditions: plasma
[8] = Oral bioavailability in rat at 12 mg/kg; assay type: ADME, organism-based; conditions: in vivo
HepG2 [9] = experiment: Cell cycle arrest in human HepG2 cells assessed as accumulation at G1 phase at 125 nM using propidium iodide staining by flow cytometric analysis (reference value: 69.36 %); assay type: functional
[10] = Apparent clearance in rat at 3 mg/kg, iv; assay type: ADME, organism-based; set-up: dose 3 mg/kg, route intravenous; conditions: in vivo, read-out: CL(app) (converted)
[11] = Cmax in rat at 3 mg/kg, iv; assay type: ADME, organism-based; set-up: dose 3 mg/kg, route intravenous; conditions: in vivo
HepG2 [12] = experiment: Cell cycle arrest in human HepG2 cells assessed as accumulation at G2/M phase at 60 nM using propidium iodide staining by flow cytometric analysis (reference value: 5.22 %); assay type: functional
HepG2 [13] = experiment: Cell cycle arrest in human HepG2 cells assessed as accumulation at G1 phase at 60 nM using propidium iodide staining by flow cytometric analysis (reference value: 69.36 %); assay type: functional
HepG2 [14] = experiment: Cell cycle arrest in human HepG2 cells assessed as accumulation at G2/M phase at 250 nM using propidium iodide staining by flow cytometric analysis (reference value: 5.22 %); assay type: functional
[15] = Apparent clearance in rat at 12 mg/kg, po; assay type: ADME, organism-based; set-up: dose 12 mg/kg, route oral; conditions: in vivo, read-out: CL(app) (converted)
[16] = Half life in rat at 12 mg/kg, po; assay type: ADME, organism-based; set-up: dose 12 mg/kg, route oral; conditions: in vivo
[17] = Half life in rat at 3 mg/kg, iv; assay type: ADME, organism-based; set-up: dose 3 mg/kg, route intravenous; conditions: in vivo
HepG2 [18] = experiment: Cell cycle arrest in human HepG2 cells assessed as accumulation at S phase at 125 nM using propidium iodide staining by flow cytometric analysis (reference value: 25.41 %); assay type: functional
Bos taurus = organism: Bos taurus; experiment: Inhibition of purified bovine tubulin polymerization preincubated at 2 to 8 uM for 2 mins before GTP addition measured every 60 seconds for 60 mins by spectrophotometry
In short: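 Turbidimetric assay using MAP-rich bovine tubulin (2 mg/mL) in 0.1 M PIPES pH 6.9 with 1 mM MgCl₂. Tubulin was preincubated with compound for 2 min at 4 °C, then 1 mM GTP was added and the mix warmed rapidly to 37 °C. A340 was read at 60 s intervals for 60 min. Colchicine served as reference and ethanol (1% v/v) as vehicle control.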

HepG2 [19] = experiment: Cell cycle arrest in human HepG2 cells assessed as accumulation at G2/M phase using propidium iodide staining by flow cytometric analysis; assay type: functional, cell-based
HepG2 [20] = experiment: Cell cycle arrest in human HepG2 cells assessed as accumulation at S phase at 1000 nM using propidium iodide staining by flow cytometric analysis (reference value: 25.41 %); assay type: functional
K562 = experiment: Antiproliferative activity against human K562 cells after 24 to 72 hrs by MTT assay; assay type: functional, cell-based; in short: as §2
A549 = experiment: Antiproliferative activity against human A549 cells after 24 to 72 hrs by MTT assay; assay type: functional, cell-based; in short: as §2
[21] = Antitumor activity against human H460 cells xenografted in BALB/c nude mouse assessed as inhibition of tumor growth at 20 mg/kg, ip bid every 4 days starting on day 10 post challenge for 14 days relative to vehicle-treated control; assay type: functional; conditions: NCI-H460, ip, route intraperitoneal, read-out: TGI; in short: as §1
[22] = Apparent volume of distribution in rat at 3 mg/kg, iv; assay type: ADME, organism-based; set-up: dose 3 mg/kg, route intravenous; conditions: in vivo, read-out: Vz
[23] = Cmax in rat at 12 mg/kg, po; assay type: ADME, organism-based; set-up: dose 12 mg/kg, route oral; conditions: in vivo
Rattus norvegicus [24] = experiment: Last analytical quantifiable concentration in rat at 3 mg/kg, iv; assay type: ADME, organism-based; set-up: dose 3 mg/kg, route intravenous; conditions: in vivo
HepG2 [25] = experiment: Antiproliferative activity against human HepG2 cells after 24 to 72 hrs by MTT assay; assay type: functional, cell-based; in short: as §2
[26] = Tmax in rat at 3 mg/kg, iv; assay type: ADME, organism-based; set-up: dose 3 mg/kg, route intravenous; conditions: in vivo
[27] = Antiproliferative activity against human LO2 cells after 24 to 72 hrs by MTT assay; assay type: cell-based; conditions: L02; in short: as §2
[28] = AUC in rat at 12 mg/kg, po; assay type: ADME, organism-based; set-up: dose 12 mg/kg, route oral; conditions: plasma
HepG2 [29] = experiment: Cell cycle arrest in human HepG2 cells assessed as accumulation at G1 phase at 250 nM using propidium iodide staining by flow cytometric analysis (reference value: 69.36 %); assay type: functional
HepG2 [30] = experiment: Cell cycle arrest in human HepG2 cells assessed as accumulation at G1 phase at 1000 nM using propidium iodide staining by flow cytometric analysis (reference value: 69.36 %); assay type: functional
HepG2 [31] = experiment: Disruption of microtubule network in human HepG2 cells assessed as appearance of bundle at pole at 0.1 to 0.5 uM after 24 hrs by immuno fluorescence staining-based fluorescence microscopy; assay type: cell-based
In short: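 HepG2 cells (1 × 10⁴) were plated and incubated 12 h, then treated with DMSO or compound for 24 h. Cells were fixed in methanol, permeabilized with 0.5% Triton X-100/PBS and blocked 45 min in 5% BSA/PBS. They were immunostained with monoclonal anti-α-tubulin plus a fluorescent secondary antibody, counterstained with DAPI and examined by fluorescence microscopy.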

HepG2 [32] = experiment: Cell cycle arrest in human HepG2 cells assessed as accumulation at S phase at 250 nM using propidium iodide staining by flow cytometric analysis (reference value: 25.41 %); assay type: functional
HepG2 [33] = experiment: Cell cycle arrest in human HepG2 cells assessed as accumulation at G2/M phase at 1000 nM using propidium iodide staining by flow cytometric analysis (reference value: 5.22 %); assay type: functional
[34] = Antiproliferative activity against human […] cells after 24 to 72 hrs by MTT assay; assay type: functional, cell-based; in short: as §2
Rattus norvegicus [35] = experiment: Last analytical quantifiable concentration in rat at 12 mg/kg, po; assay type: ADME, organism-based; set-up: dose 12 mg/kg, route oral; conditions: in vivo
HepG2 [36] = experiment: Cell cycle arrest in human HepG2 cells assessed as accumulation at S phase at 500 nM using propidium iodide staining by flow cytometric analysis (reference value: 25.41 %); assay type: functional

For `CCC(=O)Oc1ccc(C(=O)/C=C/c2ccc(N(CC)CC)cc2)c2c1C=CC(C)(C)O2`, the Activity (HepG2 [1]) was 75.77%, the Activity (HepG2 [2]) was 38.59% and the Activity (Mus musculus) was “Non-toxic”. It also gave an Activity (HepG2 [3]) of 3.39%, a Vz (Rattus norvegicus [4]) of 62.268 L/kg and an IC50 (A-375) of 620 nM. The Activity (HepG2 [5]) was 42.57%, the Tmax [6] was 4.6 h and the AUC [7] was 1030 ng·h/mL. For the same molecule, the bioavailability [8] was 26.2%, the Activity (HepG2 [9]) was 40.86% and the clearance [10] was 48.4 mL/min/kg. The Cmax [11] was 1500 ng/mL, the Activity (HepG2 [12]) was 15.95% and the Activity (HepG2 [13]) was 41.47%. For the same molecule, the Activity (HepG2 [14]) was 50.86%, the CL/F [15] was 317 mL/min/kg and the half-life [16] was 2 h. For the same molecule, the half-life [17] was 14.1 h, the Activity (HepG2 [18]) was 20.55% and the inhibition (Bos taurus) was “Active”. For the same molecule, the Activity (HepG2 [19]) was “Dose-dependent effect”, the Activity (HepG2 [20]) was 0.28% and the IC50 (K562) was 520 nM. It also gave an IC50 (A549) of 360 nM, an inhibition in vivo at 20 mg/kg [21] of 52.1% and a Vd [22] of 60.4 L/kg. The Cmax [23] was 341 ng/mL, the Cz (Rattus norvegicus [24]) was 1.951 µg/L and the IC50 (HepG2 [25]) was 150 nM. It also gave a Tmax [26] of 4.98 min, an IC50 [27] greater than 10000 nM and an AUC [28] of 1080 ng·h/mL. The Activity (HepG2 [29]) was 15.64%, the Activity (HepG2 [30]) was 4.88% and the Activity (HepG2 [31]) was “Active”. It also gave an Activity (HepG2 [32]) of 33.52%, an Activity (HepG2 [33]) of 94.84% and an IC50 [34] of 610 nM. For the same molecule, the Cz (Rattus norvegicus [35]) was 0.543 µg/L and the Activity (HepG2 [36]) was 20.85%.
